Data set [1] has as its system SS cells (homozygous sickle red blood cells). As to the kind of experiment: Antisickling study. The format is cell-based, human. The conditions noted are these: for inhibition of RBC sickling: hypoxia. Summed up:
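SS patient blood suspensions (20% hematocrit) were preincubated in air with 0, 1, 2 or 5 mM test compound (final DMSO <2%) at 37 °C for 1 h. They were then held under hypoxia (4% O2/96% N2) at 37 °C for 2 h. Aliquots were fixed in 2% glutaraldehyde without air exposure and scored microscopically for sickled cells. % inhibition was calculated against untreated control. Three biological replicates.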

In a further data set the target is sickle Hb (Hb S) (Homo sapiens, UniProt P69905). As to the kind of experiment: Hb adduct formation study. The format is cell-based. The following applies: SS cells, 20% hematocrit, 2 mM compound, mean ± SD of three experiments. Summed up: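 SS cell suspensions (20% hematocrit) were incubated with test compound (final DMSO <2%) in air at 37 °C for 1 h, then under 4% O2/96% N2 at 37 °C for 2 h. Cells were PBS-washed and lysed in hypotonic buffer. Clarified hemolysate was run on weak cation-exchange HPLC, and modified Hb S was taken from elution patterns. Three biological replicates, mean ± SD.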

In the next data set the target is Hb A (Homo sapiens, UniProt P69905). As to the kind of experiment: Time-dependent Hb adduct formation in normal whole blood. The format is in vitro ADME. The conditions noted are these: for Hb modification (residual Hb adduct) at 24 h: normal whole blood, 2 mM compound; for remaining activity at 2000 µM: read-out: remaining activity at 24 h. Summed up: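 Normal donor whole blood (30% hematocrit) was incubated with 2 mM test compound at 37 °C for 24 h with shaking at 140 rpm. Aliquots taken at 0.5, 1, 2, 4, 6, 8 and 24 h were mixed 1:1 with sodium cyanoborohydride/borohydride mix (50 mM stock) to fix adducts. Samples were stored at −80 °C, then analysed by cation-exchange HPLC as %Hb modified versus time. Peak was found by visual inspection and AUC0–24 by linear trapezoidal rule.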

For data set [2] the following is noted: cited from earlier work.
The target in the next data set is Hb (Homo sapiens, UniProt P69905). As to the kind of experiment: Incubation of VZHE004 with Hb for 3 days, UPLC-MS analysis. The format is physicochemical. The following applies: incubated with Hb for 3 days.
Where [3] appears, read: at all three concentrations (1, 2 and 5 mM).

“And” between values parts separate entries of the source, which are not always exact repeats. Equal values may be shown once. Some results are limits rather than exact numbers.

For `O=Cc1ccc(COc2ccc(Cl)cc2)o1` [5-CMFC, 5-((4-chlorophenoxy)methyl)-2-furan carbaldehyde], in data set [1] (setting [3]), the “inhibition of RBC sickling” value is reported as < 10%.

`CCCOCc1ccc(C=O)o1` [VZHE015, 5-(Propoxymethyl)-2-furan Carboxadehyde]: the “modified Hb (%)” value on sickle Hb (Hb S) worked out at 39.7 ± 8.2%.

Consider `COCc1ccc(C=O)o1` [VZHE005, 5-(Methoxymethyl)-2-furan Carboxadehyde], for which, on sickle Hb (Hb S), the “modified Hb (%)” value was determined as 35.3 ± 11.6%.

`CC(C)OCc1ccc(C=O)o1` [VZHE016, 5-(Isopropoxymethyl)-2-furan Carboxadehyde]: the “inhibition of RBC sickling” value in data set [1] (5 mM compound) is < 10%. At sickle Hb (Hb S), the “modified Hb (%)” value worked out at 36.4 ± 9.7%.

Regarding `O=Cc1ccc(COc2ccccc2[N+](=O)[O-])o1` [5-NMFC, 5-((2-nitrophenoxy)methyl)-2-furan carbaldehyde], the “inhibition of RBC sickling” value in data set [1] (setting [3]) is recorded as < 10%. Besides, at Hb A, the “Hb modification (residual Hb adduct) at 24 h” value is ~ 7% and the remaining activity (in general, what remains of the control signal, in per cent) at 2000 µM is ~29%.

For `CCOCc1ccc(C=O)o1` [VZHE011, 5-(Ethoxymethyl)-2-furan Carboxadehyde], on sickle Hb (Hb S), the “modified Hb (%)” value came to 40.4 ± 3.9%.

As for `CC(C)(C)OC(=O)OCc1ccc(C=O)o1` [VZHE006, tert-Butyl((5-formylfuran-2-yl)methyl) Carbonate], the “fold antisickling potency over the other three esters and 5-HMF” value in data set [1] (2 mM compound) was “roughly 3 fold”. Moreover, in data set [1] (5 mM compound), the “inhibition of RBC sickling” value was > 95%. Also, the “modified Hb (%)” value on sickle Hb (Hb S) is 50.0 ± 3.0%.

With `O=Cc1ccc(COc2ccccc2)o1` [5-PMFC, 5-(Phenoxymethyl)-2-furan carbaldehyde], on Hb A, the “Hb modification (residual Hb adduct) at 24 h” value was ~ 7% and the remaining activity at 2000 µM was ~29%.

Regarding `O=Cc1ccc(CO)o1` [5-HMF, 5-hydroxymethyl-2-furfural, reference compound], on Hb A, the “Hb modification (residual Hb adduct) at 24 h” value was ~ 2% and 1.1%; the remaining activity at 2000 µM is ~8%. In data set [2], the plasma half-life is ~ 1 h.

Take `COP(=O)(OC)OCc1ccc(C=O)o1` [VZHE014, (5-Formylfuran-2-yl)methyl Dimethyl Phosphate]: the “inhibition of RBC sickling” value in data set [1] (5 mM compound) was 43% and ~ 40%. Besides, at sickle Hb (Hb S), the “modified Hb (%)” value is 19.7 ± 6.3%.

As to `CC(=O)OCc1ccc(C=O)o1` [VZHE004, (5-Formylfuran-2-yl)methyl Acetate], at Hb, the “stability against hydrolytic cleavage of the ester (UPLC–MS)” value is recorded as “intact”.

(Values after article PMC5871537 (Molecular pharmaceutics, 2017).)
